Experimental findings from ChEMBL document CHEMBL1129414, “Synthesis and cytotoxic and antitumor activity of esters in the 1,2-dihydroxy-1,2-dihydroacronycine series” (J Med Chem, 1996) are described below.

Experiment [1] deals with L1210. In words: Compound was tested in vitro for cytotoxicity on L1210 leukemic cells by using MTT assay. The format is functional, cell-based. To be noted: Mus musculus. A digest of the protocol: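 L1210 cells were grown in RPMI 1640 with 10% fetal calf serum, 2 mM L-glutamine and 10 mM HEPES (pH 7.4). Cells were exposed for 48 h to nine serial drug dilutions in triplicate, and viability was read by MTT. IC50 is the concentration halving optical density versus untreated controls, given as mean ± SEM of at least 3 independent experiments.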
On the technique in general: Tetrazolium dyes change colour on reduction, which living cells bring about.

The subject of experiment [2] is P388. In words: Compound was tested for antitumor activity against P388 leukemia cells at the dose of 50 mg/kg ip. The format is functional, Mus musculus.
Experiment [3] concerns MC-38. The experiment in a line: Compound was tested for antitumor activity against colon 38 adenocarcinoma cells at the dose of 12.5 mg/kg ip. The class given is functional, Mus musculus.
Experiment [4] relates to P388. The experiment in a line: Compound was tested for antitumor activity against P388 leukemia cells at the dose of 25 mg/kg iv. The format is functional, Mus musculus.
Experiment [5] concerns P388. In words: Compound was tested for antitumor activity against P388 leukemia cells at the dose of 25 mg/kg ip. The class given is functional, Mus musculus.
Experiment [6] relates to MC-38. The experiment in a line: Compound was tested for antitumor activity against colon 38 adenocarcinoma cells at the dose of 6.25 mg/kg ip. The format is functional, Mus musculus.
Experiment [7] has as its system P388. The experiment in a line: Compound was tested for antitumor activity against P388 leukemia cells at the dose of 12.5 mg/kg ip. The following applies: Mus musculus.
Experiment [8] has as its system MC-38. The experiment in a line: Compound was tested for antitumor activity against colon 38 adenocarcinoma cells at the dose of 200 mg/kg ip. The class given is functional, Mus musculus.
Experiment [9] relates to P388. In words: Compound was tested for antitumor activity against P388 leukemia cells at the dose of 200 mg/kg ip. The format is functional, Mus musculus.
Experiment [10] concerns P388. The experiment in a line: Compound was tested for antitumor activity against P388 leukemia cells at the dose of 12.5 mg/kg ip. The class given is functional, Mus musculus.

Consider `Cn1c2ccccc2c(=O)c2ccc3c(c21)[C@@H](O)[C@@H](O)C(C)(C)O3`, for which, in experiment [1], the IC50 (as a rule, the midpoint of a concentration-inhibition curve) was more than 50 µM.

Consider `COc1cc2c(c3c1c(=O)c1ccccc1n3C)[C@@H](OC(C)=O)[C@@H](OC(=O)c1ccccc1)C(C)(C)O2`, for which, in experiment [1], it took 5 µM to reach half-maximal inhibition (IC50). Further, the Activity in experiment [2] is listed as 201%; in experiment [3], 13%.

As to `COc1cc2c(c3c1c(=O)c1ccccc1n3C)[C@@H](OC(C)=O)[C@@H](OC(C)=O)C(C)(C)O2`, the Activity was found to be 220% in experiment [4], 289% in experiment [5] and 0% in experiment [3]. In addition, in experiment [1], the IC50 is 5.8 µM.

Molecule `CC(=O)O[C@@H]1c2c(ccc3c(=O)c4ccccc4n(C)c23)OC(C)(C)[C@@H]1OC(C)=O` registered an IC50 in experiment [1] of more than 50 µM.

For the molecule `COc1cc2c(c3c1c(=O)c1ccccc1n3C)[C@@H](O)[C@@H](O)C(C)(C)O2`, the IC50 in experiment [1] is 80.6 µM. In other words, the double-digit micromolar range.

In experiment [1], `COc1cc2c(c3c1c(=O)c1ccccc1n3C)CCC(C)(C)O2` [DIHYDROACRONYCINE] showed an IC50 of 34.3 µM. This IC50 lies about 2.3-fold lower than the previous one.

With `Cn1c2ccccc2c(=O)c2ccc3c(c21)[C@H]1OC(=O)O[C@H]1C(C)(C)O3`, the IC50 in [1] is more than 50 µM.

Molecule `Cn1c2ccccc2c(=O)c2ccc3c(c21)C=CC(C)(C)O3` yielded a concentration for half-maximal inhibition (IC50) in experiment [1] of 29.7 µM.

Regarding `COc1cc2c(c3c1c(=O)c1ccccc1n3C)[C@H]1OC(=O)O[C@H]1C(C)(C)O2`, the IC50 in experiment [1] is 0.32 µM. Besides, the figures for the Activity in experiment [6] and in experiment [7] were 68% and 202%, respectively.

In experiment [1], `COc1cc2c(c3c1c(=O)c1ccccc1n3C)C=CC(C)(C)O2` [ACRONINE] had an IC50 of 24.1 µM. The Activity in experiment [8] is 4%; in [9] it was 125%.

Turning to `COc1cc2c(c3c1c(=O)c1ccccc1n3C)[C@@H](O)[C@@H](OC(=O)c1ccccc1)C(C)(C)O2`, the Activity in [10] was determined as 258%; in experiment [6] it was 18%. The molecule further showed an IC50 in experiment [1] of 7.1 µM.

Take `COc1cc2c(c3c1c(=O)c1ccccc1n3C)[C@@H](O)[C@@H](OC(C)=O)C(C)(C)O2`: in experiment [1], 8.9 µM corresponded to half-maximal inhibition (IC50).
